Laboratory results: ChEMBL document CHEMBL1138832, “N2-substituted O6-cyclohexylmethylguanine derivatives: potent inhibitors of cyclin-dependent kinases 1 and 2” (J Med Chem, 2004)

Experiments:
[1] = biological target: Cyclin-dependent kinase 1/cyclin B (Homo sapiens, UniProt P06493); test: Inhibitory activity against cyclin-dependent kinase 1-cyclin B.; format: protein-complex assay
How it was run: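 CDK1/cyclin B1 enzyme from starfish (Marthasterias glacialis) oocytes; kinase inhibition assayed by a method from earlier work.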

[2] = biological target: Cyclin-dependent kinase 1/cyclin B (starfish); test: Inhibition of Cyclin-dependent kinase 1-cyclin B at 10 uM
[3] = biological target: T1, Cyclin-dependent kinase 2/cyclin A (Homo sapiens, UniProt P24941); test: (§1) Inhibition of Cyclin-dependent kinase 2-Cyclin A3 at 10 uM; format: protein-complex assay
How it was run: (§2)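 Human CDK2/cyclin A kinase inhibition assay run by an earlier-published method. Solubility limited the highest concentration that could be tested to 10 µM.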

[4] = biological target: T2, Cyclin-dependent kinase 2/cyclin A (Homo sapiens) (UniProt P24941+P20248+P78396); test: as §1; format: protein-complex assay; how it was run: as §2
[5] = system: Cyclin-dependent kinase 1/cyclin B (starfish); test: Inhibition of Cyclin-dependent kinase 1-cyclin B at 10 uM; conditions: Asteroidea
[6] = biological target: T1, Cyclin-dependent kinase 2/cyclin A; test: Inhibition of cyclin-dependent kinase 2-cyclin A3 (CDK2); format: protein-complex assay
[7] = biological target: Cyclin-dependent kinase 1/cyclin B (starfish); test: Inhibition of Cyclin-dependent kinase 1-cyclin B at 100 uM
[8] = biological target: T1, Cyclin-dependent kinase 2/cyclin A; test: Inhibition of Cyclin-dependent kinase 2-Cyclin A3 at 100 uM; format: protein-complex assay
[9] = biological target: Cyclin-dependent kinase 1/cyclin B (Homo sapiens) (UniProt P06493+P14635+Q8WWL7+O95067); test: Inhibition of cyclin-dependent kinase 1/Cyclin B at 10 uM; format: protein-complex assay; conditions: Marthasterias glacialis
How it was run: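 Starfish (Marthasterias glacialis) oocyte CDK1/cyclin B1 kinase inhibition assay run by an earlier-published method. Solubility limited the highest concentration that could be tested to 10 µM.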

[10] = biological target: T2, Cyclin-dependent kinase 2/cyclin A (Homo sapiens); test: Inhibition of cyclin-dependent kinase 2/Cyclin A3 at 10 uM; format: protein-complex assay; how it was run: as §2

IC50 [1] | IC50 [6] | Compound | other results
1600 nM | – | c1ccc(Nc2nc(OCC3CCCCC3)c3nc[nH]c3n2)cc1 | –
600 nM | – | CN(C)C(=O)c1ccc(Nc2nc(OCC3CCCCC3)c3[nH]cnc3n2)cc1 | –
200 nM | – | C[S+]([O-])c1ccc(Nc2nc(OCC3CCCCC3)c3[nH]cnc3n2)cc1 (stereo unspecified) | –
300 nM | – | OCc1cccc(Nc2nc(OCC3CCCCC3)c3[nH]cnc3n2)c1 | –
2400 nM | – | CSc1cccc(Nc2nc(OCC3CCCCC3)c3nc[nH]c3n2)c1 | –
5300 nM | – | Brc1cccc(Nc2nc(OCC3CCCCC3)c3[nH]cnc3n2)c1 | –
790 nM | – | COc1ccc(Nc2nc(OCC3CCCCC3)c3[nH]cnc3n2)cc1 | –
9 nM | – | CNS(=O)(=O)c1ccc(Nc2nc(OCC3CCCCC3)c3nc[nH]c3n2)cc1 | –
77 nM | – | CN(C)S(=O)(=O)c1ccc(Nc2nc(OCC3CCCCC3)c3nc[nH]c3n2)cc1 | –
240 nM | – | NS(=O)(=O)c1cccc(Nc2nc(OCC3CCCCC3)c3nc[nH]c3n2)c1 | –
1000 nM | 800 nM | O=C(O)c1ccc(Nc2nc(OCC3CCCCC3)c3nc[nH]c3n2)cc1 | –
2200 nM | – | COc1cccc(Nc2nc(OCC3CCCCC3)c3[nH]cnc3n2)c1 | –
400 nM | 200 nM | CNC(=O)c1ccc(Nc2nc(OCC3CCCCC3)c3nc[nH]c3n2)cc1 | –
500 nM | – | CC(=O)c1ccc(Nc2nc(OCC3CCCCC3)c3[nH]cnc3n2)cc1 | –
140 nM | 130 nM | NC(=O)Cc1ccc(Nc2nc(OCC3CCCCC3)c3nc[nH]c3n2)cc1 | –
37000 nM | 52000 nM | CCc1cccc(Nc2nc(OCC3CCCCC3)c3[nH]cnc3n2)c1 | inhibition [9]: 32%; inhibition [4]: 37%
300 nM | – | N#CCc1ccc(Nc2nc(OCC3CCCCC3)c3[nH]cnc3n2)cc1 | –

Further lines, the molecule ahead of its results:

Compound | IC50 [1] | IC50 [6] | other results
COC(=O)c1ccc(Nc2nc(OCC3CCCCC3)c3nc[nH]c3n2)cc1 | – | – | IC50 [2]: 66000 nM; IC50 [3]: 25000 nM
Fc1cccc(Nc2nc(OCC3CCCCC3)c3[nH]cnc3n2)c1 | – | – | inhibition [4]: 62%; inhibition [5]: 69%
c1csc(CNc2nc(OCC3CCCCC3)c3[nH]cnc3n2)c1 | 700 nM | 1700 nM | –
CC[C@H](CO)Nc1nc(OCC2CCCCC2)c2[nH]cnc2n1 | – | – | inhibition [4]: 62%; inhibition [5]: 43%
Fc1ccc(Nc2nc(OCC3CCCCC3)c3[nH]cnc3n2)cc1 | – | – | inhibition [4]: 27%; inhibition [5]: 20%
CC(C)Nc1nc(OCC2CCCCC2)c2[nH]cnc2n1 | 2000 nM | 1200 nM | –
COc1ccc(Oc2nc(OCC3CCCCC3)c3[nH]cnc3n2)cc1 | – | – | IC50 [7]: 10000 nM; IC50 [8]: 42000 nM
OCCNc1nc(OCC2CCCCC2)c2[nH]cnc2n1 | 3200 nM | 2800 nM | –
Fc1ccc(Nc2nc(OCC3CCCCC3)c3[nH]cnc3n2)cc1Cl | – | – | inhibition [4]: 68%; inhibition [5]: 73%
NS(=O)(=O)c1ccc(NNc2nc(OCC3CCCCC3)c3[nH]cnc3n2)cc1 | 8900 nM | 4300 nM | –
CC[C@@H](CO)Nc1nc(OCC2CCCCC2)c2[nH]cnc2n1 | – | – | inhibition [4]: 52%; inhibition [5]: 29%
NS(=O)(=O)c1ccc(CNc2nc(OCC3CCCCC3)c3[nH]cnc3n2)s1 | 5700 nM | 5000 nM | –
CCNc1nc(OCC2CCCCC2)c2[nH]cnc2n1 | 3300 nM | 2800 nM | –
Fc1nc(OCC2CCCCC2)c2[nH]cnc2n1 | – | – | inhibition [4]: 4%; inhibition [5]: 7%
Clc1nc(OCC2CCCCC2)c2[nH]cnc2n1 | – | – | inhibition [4]: 5%; inhibition [5]: 6%
Clc1cc(Cl)cc(Nc2nc(OCC3CCCCC3)c3[nH]cnc3n2)c1 | 13000 nM | 12000 nM | –
CSc1ccc(Nc2nc(OCC3CCCCC3)c3[nH]cnc3n2)cc1 | – | – | inhibition [4]: 18%; inhibition [5]: 10%
COc1cc(Nc2nc(OCC3CCCCC3)c3[nH]cnc3n2)ccc1S(N)(=O)=O | 103 nM | – | –
CC(C)[C@@H](CO)Nc1nc(OCC2CCCCC2)c2[nH]cnc2n1 | – | – | inhibition [4]: 19%; inhibition [5]: 1%
CNc1nc(OCC2CCCCC2)c2[nH]cnc2n1 | 5300 nM | 5000 nM | –
CN(C)c1nc(OCC2CCCCC2)c2[nH]cnc2n1 | – | – | inhibition [4]: 31%; inhibition [5]: 27%
CC(C)[C@H](CO)Nc1nc(OCC2CCCCC2)c2[nH]cnc2n1 | – | – | inhibition [5]: 2%; inhibition [10]: 20%
